Data taken from ChEMBL document CHEMBL1126041, “Leukotriene B4 receptor antagonists: the LY255283 series of hydroxyacetophenones” (J Med Chem, 1992).

Key:
[1] = target: Leukotriene B4 receptor (Homo sapiens) (UniProt Q9NPC1+Q15722); assay: Inhibition of [3H]LTB4 binding to leukotriene B4 receptor of human peripheral neutrophils (PMN) at a concentration of 0.1 uM.; type: protein assay
In short: (§1)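 Neutrophils isolated by Ficoll-Hypaque centrifugation, dextran 70 sedimentation and hypotonic lysis (≥90% neutrophils, ≥90% viable), 2 × 10^7 cells/mL in Hank's balanced salt solution with 0.1% ovalbumin. Compound in DMSO plus 2.65 nM [3H]LTB4 (stock), 10 min at 4 °C. Cells spun through dibutyl/dinonyl phthalate (7:2), pellet counted by scintillation. Triplicate incubations averaged. Reported as % inhibition of specific binding; nonspecific binding taken with >2000-fold excess unlabeled LTB4.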

[2] = target: Leukotriene B4 receptor 1 (Homo sapiens) (UniProt Q15722); assay: Inhibition of [3H]LTB4 binding to leukotriene B4 receptor from human peripheral neutrophils (PMN), at a concentration of 1 uM; in short: as §1
Chain of Leukotriene B4 receptor 1 (Homo sapiens) (Q15722 whole entry): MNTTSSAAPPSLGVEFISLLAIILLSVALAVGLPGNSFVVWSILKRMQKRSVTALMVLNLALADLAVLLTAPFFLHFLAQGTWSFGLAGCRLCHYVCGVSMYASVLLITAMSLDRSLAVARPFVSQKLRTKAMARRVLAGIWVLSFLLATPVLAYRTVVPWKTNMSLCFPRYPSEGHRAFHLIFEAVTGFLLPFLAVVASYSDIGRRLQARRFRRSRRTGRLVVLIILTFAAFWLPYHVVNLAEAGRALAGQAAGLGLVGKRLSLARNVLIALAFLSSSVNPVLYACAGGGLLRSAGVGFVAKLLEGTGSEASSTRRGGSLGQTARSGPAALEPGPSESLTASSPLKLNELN

[3] = target: Leukotriene B4 receptor 1 (Homo sapiens) (UniProt Q15722); assay: Inhibition of binding of [3H]LTB4 to the leukotriene B4 receptor of human peripheral neutrophils (PMN) at a concentration of 10 uM.; in short: as §1

Chain of Leukotriene B4 receptor (Homo sapiens) (Q15722 whole entry, looked up): as the sequence (Q15722 whole entry) above
Chain of Leukotriene B4 receptor (Homo sapiens) (Q9NPC1 whole entry, looked up): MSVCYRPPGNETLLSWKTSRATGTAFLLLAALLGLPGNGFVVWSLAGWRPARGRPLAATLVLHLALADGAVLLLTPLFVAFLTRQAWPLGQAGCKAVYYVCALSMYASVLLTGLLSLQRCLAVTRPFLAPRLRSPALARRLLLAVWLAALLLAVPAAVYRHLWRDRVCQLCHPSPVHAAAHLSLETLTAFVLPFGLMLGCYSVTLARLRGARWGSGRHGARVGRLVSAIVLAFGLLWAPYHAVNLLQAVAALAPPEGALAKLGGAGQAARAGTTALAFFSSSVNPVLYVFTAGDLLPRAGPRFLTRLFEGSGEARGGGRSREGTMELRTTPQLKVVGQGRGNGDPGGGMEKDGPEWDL

Question: Which results are given for `CCc1cc(C(C)=O)c(O)cc1OCCCCCCC(C)(C)C#N`?
Answer: inhibition [1]: 11%; inhibition [2]: 30%; inhibition [3]: 65%
